Compound activity deposited in PubChem BioAssay by The Scripps Research Institute Molecular Screening Center.
M1 PAM parental: counter-screen for M1 PAMs: effect in parental CHO-K1 cells; ATP EC20, Fluo-8 calcium fluorescence; 0% at ATP EC20, 100% at ATP max; activation, % at 3 µM; 360,000 tested, 0.02% active; AID 602247;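 active means activation above the run cutoff, the mean activation of all test compounds plus 3 SD, cut at about 40% in these data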;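 further: peak over basal fluorescence ratio in a 140 s read after ATP addition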
CHO-K1 Ca antag: M1 antagonist counterscreen hit in parental CHO-K1 cells. ATP-induced calcium, Fluo-8 fluorescence. inhibition, % at 3 µM. 360,000 tested, 0.6% active. AID 602250;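 active means inhibition above a per-plate cutoff, the plate's mean sample inhibition plus 3 SD, cut at about 24% in these data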
TRPML3 agonist: activates the human TRPML3 channel. Q8TDD5. HEK293 TRPML3-YFP, Fluo-8 calcium fluorescence; 100% = the carbachol control signal. activation, % at 3 µM. 220,000 tested, 0.29% active. AID 1448;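 active means activation above its plate's cutoff, the mean activation of the plate's test wells plus 3 SD, cut at about 12% in these data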
Target sequence (Q8TDD5 whole entry, looked up): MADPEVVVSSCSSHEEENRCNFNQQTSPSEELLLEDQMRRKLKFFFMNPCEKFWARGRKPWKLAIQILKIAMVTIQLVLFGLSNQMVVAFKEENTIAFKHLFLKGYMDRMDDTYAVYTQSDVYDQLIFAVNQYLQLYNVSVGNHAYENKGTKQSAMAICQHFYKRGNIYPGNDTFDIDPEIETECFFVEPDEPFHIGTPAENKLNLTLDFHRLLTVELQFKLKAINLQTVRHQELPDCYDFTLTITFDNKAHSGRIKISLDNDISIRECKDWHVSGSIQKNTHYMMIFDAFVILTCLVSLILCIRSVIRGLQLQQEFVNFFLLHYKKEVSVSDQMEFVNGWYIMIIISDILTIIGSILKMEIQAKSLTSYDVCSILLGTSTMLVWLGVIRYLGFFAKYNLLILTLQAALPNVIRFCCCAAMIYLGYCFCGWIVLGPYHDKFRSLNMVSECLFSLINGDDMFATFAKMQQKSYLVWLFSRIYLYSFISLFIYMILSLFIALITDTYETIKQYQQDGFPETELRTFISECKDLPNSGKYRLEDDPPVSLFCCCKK
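Material: TRPML3-YFP stable HEK293 cells | Dosing: One concentration, 3 µM nominal, 0.3% DMSO | Timing: 125 s total fluorescence read per well | Technique: Fluo-8 calcium dye fluorescence, ex 470-495, em 515-575 nm | Measure: Percent activation from peak-to-basal fluorescence ratio, scaled between DMSO and carbachol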
M1 ag parental: counter-screen for M1 agonists: effect in parental CHO-K1 cells; Fluo-8 calcium fluorescence; scaled to maximal ATP response, vehicle zero; activation, % at 3 µM; 360,000 tested, 0.48% active; AID 602248; in the data active means activation above about 15%;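 further: untransfected CHO-K1 host cells lacking M1 receptor as counterscreen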
TRPN1 ag: agonists of zebrafish TRPN1 channel. HEK293 zebrafish TRPN1-YFP, Fluo-8 calcium fluorescence; 100% = response to 87 µM carbachol. activation, % at 3 µM. 220,000 tested, 0.18% active;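 active means activation above its plate's cutoff, the mean activation of test wells on that plate plus 3 SD, cut at about 19% in these data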
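Material – zebrafish TRPN1-YFP in HEK293 cells · Doses – 3 µM single point · Schedule – dye 1 h 37 °C plus 30 min RT · Signal – Fluo-8 calcium fluorescence, excitation 470-495 nm, emission 515-575 nm · Read-out – % activation versus carbachol response · Control set – carbachol high, DMSO low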
A number is an active result; - = inactive; . = no result shown; ! = repeats disagree. Most compounds without a hit are left out; they make up all but 1.2% or so of the library.

SMILES | M1 PAM parental | CHO-K1 Ca antag | TRPML3 agonist | M1 ag parental | TRPN1 ag
O=C(C[C@H]1C[C@H](C(=O)N2CCCCC2)[C@@]2(CCc3ccccc3)c3[nH]c4ccc(Cl)cc4c3CCN2C1=O)NCCC1=CCCCC1 | - | 26 | . | - | .
Nc1nonc1-n1nnc(C(=O)N/N=C/c2ccco2)c1CSc1ccc(Cl)cc1 | - | - | . | - | .
O=C1C2CCCCN2C(=O)N1CCCCN1CCN(c2ccc([N+](=O)[O-])cc2)CC1 (centres undefined) | - | - | - | 16.2 | -
Cc1cc(N2CCN(c3ccccn3)CC2)n2c(nc3ccccc32)c1C#N | - | 29.3 | - | - | -
O=C(Nc1ccccc1)Nc1ccc(-n2ccc(C(F)(F)F)n2)cc1 | - | 26 | - | 17 | -
O=C(c1ccccc1F)N1CCC2CC1c1cc(N3CCCCC3)ccc12 (centres undefined) | - | - | . | - | .
CN(C)C(=O)c1cccc(-c2cnc3c(NC=O)cc(-c4ccc(N(C)C)cc4)cn23)c1 | - | - | . | - | .
C[C@@H]1CN([C@@H](C)CO)S(=O)(=O)c2ccc(Br)cc2O[C@H]1CN(C)C(=O)C1CCOCC1 | - | - | . | - | .
CC(Oc1ccc(Cl)cc1)C(=O)Nc1ccc(S(=O)(=O)N2CCOCC2)cc1 (centres undefined) | - | - | . | 36 | .
O=C(OCC(=O)N1CCCCCC1)c1ccc(Cl)c(S(=O)(=O)N2CCCC2)c1 | - | - | - | 16 | -
Clc1ccc(C2=Nn3c(nnc3-c3cccnc3)SC2)s1 | - | 27 | - | - | -
CSc1cccc(NC(=O)Nc2ccc(Cl)cc2)c1 | - | 25.5 | - | - | -
COc1cccc(NC(=S)NC2CC(C)(C)NC(C)(C)C2)c1 | - | 26 | - | - | -
CN(Cc1cn(Cc2cccc(C(F)(F)F)c2)nn1)C1CN(Cc2cn(Cc3cccc(C(F)(F)F)c3)nn2)S(=O)(=O)C1 (centres undefined) | - | - | . | - | .
O=C(NNC(=O)C1CCCO1)c1ccccc1Cl (centres undefined) | - | - | - | - | -
Cc1ccc2ccccc2c1C(O)c1ncc(-c2ccccc2)[nH]1 (centres undefined) | - | - | . | - | .
CC1(C(=O)NCc2ccccc2)CCC(=O)N1CCOc1ccccc1 (centres undefined) | - | 27 | . | - | .
CC(=O)c1ccc(NC(=S)NCCc2cccc(Cl)c2)cc1 | - | - | - | 15.3 | -
CCCN(CCC)Cc1cc(=O)oc2cc(C)c(Cl)cc12 | - | - | . | - | .
COc1cc(N2CCCC2)c(OC)cc1/C=C1/NC(=S)NC1=O | - | 35 | 17 | 48 | 60
N#CC(c1ccc(N)cc1)C(CC(=O)c1ccccc1)c1ccccc1 (centres undefined) | - | - | . | - | .
N=C1/C(=C/c2cccn2Cc2ccc(F)cc2)C(=O)N=C2SC=CN12 | - | - | - | - | -
COc1cc(C(=O)NCC(=O)N/N=C(/C)c2ccc3c(c2)CCCC3)cc(OC)c1OC | - | 27 | - | - | -
Cc1onc(-c2c(F)cccc2Cl)c1C(=O)Nc1cc(S(=O)(=O)N2CCCCC2)ccc1O | - | 26.0 | . | - | .
Cc1ccc(N(CC(=O)NC(C)C)C(=O)CCC(=O)Nc2ccccn2)c(C)c1 | - | - | . | - | .
SMILES | M1 PAM parental | CHO-K1 Ca antag | TRPML3 agonist | M1 ag parental | TRPN1 ag
Cc1ccccc1C(=O)NNS(=O)(=O)c1ccc(F)cc1 | - | 24 | . | - | .
COCC(=O)N1CCC(Oc2ccc(C(=O)N3C[C@@H]4CCC[C@H]3C4)cc2)CC1 | - | 23.8 | . | - | .
CC1=C/C(=N\OC(=O)/C=C/c2ccccc2)C(C)=CC1=O | - | 28 | - | - | -
Cc1ccc(-c2ccc(CN3C(C)C(=O)N(Cc4cn(CC5CCCCC5)nn4)CCS3(=O)=O)cc2)cc1 (centres undefined) | - | - | . | - | .
CC(C)OC(=O)NCCOC(=O)Nc1cccc(Cl)c1 | - | 29 | - | - | -
Cc1sc2ncnc(NCC(O)c3ccc([N+](=O)[O-])cc3)c2c1C (centres undefined) | - | 27 | . | 18 | .
N#Cc1c(-c2ccccc2Cl)cc(C2CC2)nc1N | 42.6 | - | - | 25.3 | -
Cc1cc(C)c2c(n1)sc1c(=O)n(Cc3ccccc3Cl)nnc12 | - | - | - | - | -
Cc1nnc(NC(=O)c2ccco2)s1 | - | 26 | - | - | -
CCN(Cc1ccccc1)c1ccc(/C=N/N2CCOCC2)cc1 | - | 27.3 | - | - | -
COc1ccc(NC(=O)C2Cc3c(-c4cccc(C(N)=O)c4)ccnc3O2)cc1OC (centres undefined) | - | - | . | - | .
CN(C)c1ncnc2c1ncn2[C@H]1CN(C2CCCC2)C[C@@H](CO)O1 | - | - | . | - | .
CC1=CC2=NC(=O)/C(=C/c3coc4ccc(Cl)cc4c3=O)C(=N)N2O1 | - | 27 | 16 | 56 | 53
Cc1nn(C)cc1C(=O)NNC(=S)Nc1ccccc1 | - | - | - | - | -
COC1OC(c2ccccc2)=C(c2cnc(N)nc2)c2ccc(F)cc21 (centres undefined) | - | - | . | - | .
O=C(NCCCCCCNC(=O)c1ccccc1O)c1ccccc1O | - | - | . | 19 | .
CN(C)S(=O)(=O)N1CCC(Oc2ccc(C(=O)NC3Cc4ccccc4C3)cc2)CC1 | - | - | . | - | .
CCCCCCCCn1c2c(c(=N)c3ccccc31)CCC2 | - | 31 | - | - | -
OC1c2c(F)cccc2N=C2CCCCN21 (centres undefined) | - | - | . | - | .
O=C(Nc1cccc(C(F)(F)F)c1)c1ccc2sc([C@@H]3O[C@H](CO)[C@H](O)[C@H](O)[C@H]3O)nc2c1 | - | - | . | - | .
CC1=C(C)/C(=N\OS(=O)(=O)c2ccccc2)C=CC1=O | - | 37.0 | 15.8 | - | -
COc1cc(CNc2ncnc3c2ncn3[C@H]2CN(Cc3cc(OC)c(OC)c(OC)c3)C[C@@H](CO)O2)cc(OC)c1OC | - | - | . | - | .
Cc1cccc(-c2ccc3[nH]c4c(c3c2)CCN2C[C@@H]([C@H](C)OC(=O)Nc3ccccc3C)[C@@H](N(C)C(=O)Nc3ccccc3C)C[C@@H]42)c1 | - | - | . | - | .
CCNC(=O)C1(C)CCN(C(=O)CCc2ccccc2)C1 (centres undefined) | - | - | . | - | .
Cc1ccsc1C1C2=C(CCCC2=O)Nc2ncnn21 (centres undefined) | - | 31 | - | - | -
SMILES | M1 PAM parental | CHO-K1 Ca antag | TRPML3 agonist | M1 ag parental | TRPN1 ag
COc1cc(S(=O)(=O)N2CCN(Cc3ccccc3)CC2)ccc1Br | - | 48 | - | - | -
CN(C)C(CNC(=S)Nc1ccccc1)c1cccnc1 (centres undefined) | - | - | - | - | -
CCn1c(=O)c(C(=O)NNC(=O)c2ccccc2Br)c(O)c2ccccc21 | - | - | . | 17 | .
CCOC(=O)CC1C(=O)NCCN1c1nc2ccc(C)cn2c(=O)c1/C=C1\SC(=S)N(CC(C)C)C1=O (centres undefined) | - | - | - | - | 32
COc1ccccc1/C=C/C=N/n1c(-c2ccccc2)n[nH]c1=S | - | - | - | - | -
CC(OC(=O)CNC(=O)c1ccc2ccccc2c1)C(=O)NC1CCCCC1C (centres undefined) | - | - | . | 17.6 | .
COc1ccccc1NS(=O)(=O)c1cccc(NC(=O)Nc2ccccc2)c1 | - | 37 | - | 18 | -
